# Source: PubChem BioAssay
# A number with no mark means an inactive call. Inconclusive results are not listed. Calls of active or inactive are those of the source.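 The calls were made as follows, unless noted: active = viability increase at or above a cutoff of the median across tested compounds plus 3 SD (cut at about 8.5% in these data, passing the limit was not always enough); inconclusive = some gains above the cutoff, reason not given; inactive = the rest.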
# What was measured:
# [1] = OD615 S. cerevisiae growth inhibition, permissive medium, pilot counter-assay, permissive growth control for S. cerevisiae lifespan shortening project (AID 705;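 active = growth inhibition above 25% in both replicates, a cutoff set 3 SD above the mean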); settings: OD615, 24 h, at 10 µM, stronger effect = higher value
# In short: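 assay system = Saccharomyces cerevisiae strain carrying genetically modified DeaD replicative-lifespan system | medium = SC raffinose/galactose permissive medium | dosing = 10 µM single dose, 0.25% DMSO | schedule = 24 h compound exposure at 30 °C after 4 h pre-growth | measured by = OD at 615 nm | read-out basis = growth inhibition from lowered OD615 after 24 h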
# [2] = Restrictive medium S. cerevisiae growth inhibition, OD615, pilot screen of yeast lifespan reduction project, restrictive growth control (AID 706;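 active = growth inhibition above a set limit, 3 SD over mean compound inhibition, in both replicates, cut at about 43% in these data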;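 also: modified DeaD lifespan yeast strain shifted to restrictive glucose medium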); settings: OD615, 48 h, at 10 µM, stronger effect = higher value
# In short: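 Buffer or medium: CSMM-D glucose medium. Material: genetically modified Saccharomyces cerevisiae, DeaD replicative lifespan assay strain. Times: 48 h compound exposure at 30 °C. Measured by: optical density at 615 nm.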
# [3] = viability gain of MRP-1-high H69AR cells under doxorubicin, pilot screen, MRP-1 activator project, CellTiter-Glo, duplicate (AID 807); settings: H69AR viability with doxorubicin, CellTiter-Glo luminescence; at 10 µM; stronger effect = higher value;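 also: compound pretreatment 18-22 h then 72 h combined with doxorubicin; 0% = doxorubicin alone and 100% = vehicle without doxorubicin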
# [4] = growth suppression of beta-catenin knockout HCT116, pilot screen, human colon tumor cells (AID 823;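 active = cell viability at or below a set limit in both duplicate runs, the limit being the all-compound median minus 4 SD, cut at about 23% in these data, passing the limit was not always enough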;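 also: 0% = wells killed by 20 µM Hyamine and 100% = untreated DMSO cell wells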); settings: CellTiter-Glo, 60 h, at 10 µM, stronger effect = lower value
# [5] = inhibitors of the yeast RAM network, pilot screen, dse1pr::URA3 reporter, 5-FOA selection (AID 869;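 active = inhibition over a set limit, the all-compound mean plus 3 SD, in both replicate runs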;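 also: 0% = DMSO wells with no growth and 100% = 10 µM 1-NA-PP1 with full growth; RAM network block rescues cells from 5-FOA so hits raise OD615 growth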); settings: S. cerevisiae dse1pr::URA3 5-FOA growth, OD615, 2 d; at 10 µM; stronger effect = higher value; strain carries analog-sensitive mutant Cbk1 kinase
# [6] = RAM signaling pathway blockade in yeast – S. cerevisiae, Pdr1DBD-CYC8 efflux-inhibited sensitized strain, primary screen (AID 1298;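 active = RAM network inhibition above 8.4% in each of two replicates, 3 SD over the compound average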;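 also: 0% = DMSO untreated cells without growth and 100% = 10 µM 1-NA-PP1 full growth; higher means more yeast growth rescued from 5-FOA killing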); settings: S. cerevisiae cbk1-as DSE1-URA3 strain, 5-FOA growth OD615, 2 d; at 50 µM; stronger effect = higher value
SMILES,growth inhibition [1],growth inhibition [2],viability increase [3],viability [4],inhibition [5],RAM network inhibition [6]
C=CCn1c(CCNC(=O)C(C)(C)C)nc2ccccc21,-10.5%,3.93%,-1.82%,103%,1.94%,3.12%
O=C(CN1CCN(c2ccccn2)CC1)Nc1cccc(C(F)(F)F)c1,-3.17%,5.07%,-1.96%,97.9%,2.27%,2.45%
COc1ccccc1N1CCN(C2=CC(=O)CCC2)CC1,-17.3%,-12.2%,-1.22%,100%,0.81%,2.91%
CCOC(=O)C1CCCN(C(=O)CNC(=O)Cn2ccc3ccccc3c2=O)C1 (stereo not given),-6.4%,-0.325%,-4.65%,104%,0.875%,4.63%
CCOc1cc(CNC(=O)CN2C(=O)c3ccccc3S2(=O)=O)ccc1OC,-22.6%,-10.7%,-0.6%,98.1%,1.69%,0.32%
Cc1cccc(N2CCN(C(=O)c3ccc(NC(=O)C4CCCO4)cc3)CC2C)c1 (stereo not given),-10.9%,6.01%,-2.33%,105%,1.11%,4.83%
C=C(C)Cn1c(CCCNC(=O)CCC)nc2ccccc21,-14.9%,7.12%,-0.37%,94.7%,-0.295%,1.57%
S=c1nc(-c2ccccc2)n(CCCN2CCOCC2)c2c1CCCC2,-2.74%,23.8%,-4.35%,103%,0.18%,3.63%
C=CCOC(=O)CCCC(=O)NC1CCCCC1,-26.9%,5.64%,-0.4%,95.6%,1.58%,4.88%
O=C1CC(c2ccccc2)n2nc(N3C(=O)CCC3=O)nc2N1 (stereo not given),-8.97%,1.75%,-0.15%,97.9%,1.32%,3.53%
COc1cc(-c2nc3cnccn3c2Nc2ccc3c(c2)OCCO3)ccc1O,-15.6%,-2.52%,-7.25%,84.5%,2.98%,11.8%
COc1cc(C2/C(=C(\O)c3cc(C)ccc3C)C(=O)C(=O)N2CCN(C)C)ccc1O (stereo not given),-21.2%,-6.28%,-1.94%,100%,1.94%,10.3%
CCCC(=O)Nc1cc(C)c(NC(=O)Cc2ccccc2)cn1,2.84%,6.81%,-1.76%,98.2%,0.135%,2.84%
Cc1ccc(Cl)cc1N1CCN(S(=O)(=O)c2cccc(S(=O)(=O)N3CCCC3)c2)CC1,-4.5%,12%,0.04%,83.5%,2.14%,6.44%
CC(=O)Nc1c(C(=O)c2ccc(F)cc2)oc2ccccc12,-23.1%,-4.12%,-3.23%,87.4%,2.3%,7.49%
CCCc1nc2n[nH]c(N)c2c2c1CCC2,-24.2%,-12.6%,-5.25%,92%,0.825%,0.57%
COC(=O)c1cn(NC(=O)C2CCCCC2)c(=O)c2ccccc12,13.2%,6.18%,-1.25%,94.3%,-0.16%,5.38%
CCOC(=O)C1CCN(CCC(=O)Nc2cccc(Cl)c2C)CC1,-11.2%,-0.95%,-2.59%,94.6%,1.46%,2.35%
CC(C)c1nc2sc3c(SCC(=O)NCc4ccco4)ncnc3c2c2c1CCC2,-6.53%,-1.46%,-5.63%,91.7%,1.31%,5.66%
CN1CCc2c(sc3c2c(=O)n(-c2ccc(Cl)cc2)c2nncn32)C1,-12.1%,7.29%,0.1%,92.1%,1.45%,2.09%

SMILES,growth inhibition [1],growth inhibition [2],viability increase [3],viability [4],inhibition [5],RAM network inhibition [6]
Brc1cc(Br)c2ncnc(N3CCCCC3)c2c1,-2.35%,-19.5%,-7.95%,15.9% (active),2.7%,2.58%
CCCCCn1c(=O)[nH]c2cc(C(=O)NCCCN(CC)CC)ccc2c1=O,-20.8%,-0.04%,-4.48%,47.3%,1.65%,3.74%
Cc1cc(C)n(-c2cc(=O)n(C)c(=O)n2C)n1,1.39%,-9.85%,-2.96%,92.3%,0.755%,4.35%
Cc1c(C(=O)N(C)Cc2ccccc2)oc2ccc(S(=O)(=O)N3CCCC3)cc12,-18.8%,-11.4%,-5.85%,54.3%,0.18%,4.09%
CCN(Cc1ccncc1)C(=O)c1cccc(S(=O)(=O)N2CCOCC2)c1,-4.12%,6.31%,-2.89%,99.1%,1.07%,9.82%
CC(C)c1ccc(-c2nc(N3CCCC3)nc3n[nH]c(N)c23)cc1,-26.6%,10.3%,-5.36%,69.8%,3.83%,10.8%
CC(=O)c1cccc(NC(=O)N2CCCC2C(=O)Nc2c(C)cccc2C)c1 (stereo not given),-22.1%,-1.14%,-2.28%,94.1%,1.62%,3.69%
c1ccc(Nc2nc(N3CCCCC3)nc(N3CCNCC3)n2)cc1,-9.86%,-6.95%,-8.19%,3.71% (active),0.98%,3.63%
CCOC(=O)CNC(=O)c1cn(CC)c(=O)c2cc(OC)c(OC)cc12,-14.4%,-5.67%,-2.48%,103%,2.65%,2.7%
Cc1cc(C)c(S(=O)(=O)NCC2CCC(C(=O)NCCCN3CCOCC3)CC2)c(C)c1 (stereo not given),-6.14%,7.86%,-3.2%,81.3%,0.675%,-0.63%
CC1(C)Cc2c(sc3c2c(=N)n(Cc2ccco2)c(=O)n3Cc2ccc(F)cc2)CO1,-14.4%,-4.37%,-6.4%,56.5%,1.44%,6.85%
COc1cc(-c2nnn(CC#N)n2)ccc1OCc1ccccc1,-6.28%,9.63%,0.59%,94.5%,1.28%,1.51%
Cc1c(C(=O)NCCC2=CCCCC2)oc2ccc(S(=O)(=O)N3CCOCC3)cc12,2.48%,8.58%,-0.96%,31.5%,2.62%,8.35%
COc1ccc(NS(=O)(=O)c2cccc(-c3nnc4n3CCCCC4)c2)cc1,-9.52%,10.2%,-3.38%,92.6%,1.11%,1.97%
O=C(Nc1cccc(Cl)c1Cl)c1ccncc1,-9.8%,-0.975%,-0.14%,103%,1.85%,4.88%
Cc1cc(C)n2nc(CCc3nc4nc(C)cc(C)n4n3)nc2n1,3.12%,4.29%,-1.49%,94.8%,0.62%,1.76%
CC(=O)c1ccc(NC(=O)CSc2nnc(NC(=O)CN3CCOCC3)s2)cc1,8.22%,7.59%,-1.64%,102%,2.19%,0.62%
Cc1ccc(C)c(NC(=O)CSc2nnc(-c3ccncc3)n2N)c1,5.02%,-0.075%,-4.65%,103%,0.06%,-0.98%
Cn1nnc2c(NCc3ccco3)nccc21,-26%,-1.62%,-4.4%,96.6%,3.05%,0.93%
COc1ccc(C2c3c(oc4ccccc4c3=O)C(=O)N2c2ccccn2)cc1OC (stereo not given),-10.4%,-11.2%,-6.93%,72.7%,2.8%,2.68%
